Test results from ChEMBL document CHEMBL1806379, “Efficient synthesis of antifungal active 9-substituted-3-aryl-5H,13aH-quinolino[3,2-f][1,2,4]triazolo[4,3-b][1,2,4]triazepines in ionic liquids” (2011).

Key:
Type in all cases: functional
[1] = tested on: Aspergillus niger; assay: Antifungal activity against Aspergillus niger at 500 ug after 24 hrs by paper disc technique; conditions: read-out: IZ
How it was run: (§1)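 Potato dextrose agar plates: sterilized base layer overlaid with seeded medium (cooled to 40 °C, spore suspension from ten-day cultures of A. niger, A. flavus, P. notatum and Rhizopus species added), chilled before use. Disc diffusion, incubation at 28 °C; zone read after 24 h from disc centre. I% = (C − T)/C × 100 (C, zone diameter in check; […]). Fluconazole (500 and 1000 µg/ml) as standard.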

[2] = tested on: Aspergillus niger; assay: Antifungal activity against Aspergillus niger at 1000 ug after 24 hrs by paper disc technique; conditions: read-out: IZ; how it was run: as §1
[3] = tested on: Aspergillus flavus; assay: Antifungal activity against Aspergillus flavus at 1000 ug after 24 hrs by paper disc technique relative to control; how it was run: as §1
[4] = tested on: Rhizopus; assay: Antifungal activity against Rhizopus sp. at 1000 ug after 24 hrs by paper disc technique; conditions: read-out: IZ; how it was run: as §1
[5] = tested on: Rhizopus; assay: Antifungal activity against Rhizopus sp. at 500 ug after 24 hrs by paper disc technique relative to control; how it was run: as §1
[6] = tested on: Rhizopus; assay: Antifungal activity against Rhizopus sp. at 500 ug after 24 hrs by paper disc technique; conditions: read-out: IZ; how it was run: as §1
[7] = tested on: Rhizopus; assay: Antifungal activity against Rhizopus sp. at 1000 ug after 24 hrs by paper disc technique relative to control; how it was run: as §1
[8] = tested on: Aspergillus niger; assay: Antifungal activity against Aspergillus niger at 500 ug after 24 hrs by paper disc technique relative to control; how it was run: as §1
[9] = tested on: Aspergillus niger; assay: Antifungal activity against Aspergillus niger at 1000 ug after 24 hrs by paper disc technique relative to control; how it was run: as §1
[10] = tested on: Aspergillus flavus; assay: Antifungal activity against Aspergillus flavus at 500 ug after 24 hrs by paper disc technique relative to control; how it was run: as §1
[11] = tested on: Aspergillus flavus; assay: Antifungal activity against Aspergillus flavus at 500 ug after 24 hrs by paper disc technique; conditions: read-out: IZ; how it was run: as §1
[12] = tested on: Penicillium chrysogenum; assay: Antifungal activity against Penicillium notatum sp. at 500 ug after 24 hrs by paper disc technique; conditions: read-out: IZ; how it was run: as §1
[13] = tested on: Penicillium chrysogenum; assay: Antifungal activity against Penicillium notatum sp. at 1000 ug after 24 hrs by paper disc technique; conditions: read-out: IZ; how it was run: as §1
[14] = tested on: Aspergillus flavus; assay: Antifungal activity against Aspergillus flavus at 1000 ug after 24 hrs by paper disc technique; conditions: read-out: IZ; how it was run: as §1
[15] = tested on: Penicillium chrysogenum; assay: Antifungal activity against Penicillium notatum sp. at 500 ug after 24 hrs by paper disc technique relative to control; how it was run: as §1
[16] = tested on: Penicillium chrysogenum; assay: Antifungal activity against Penicillium notatum sp. at 1000 ug after 24 hrs by paper disc technique relative to control; how it was run: as §1

| Structure (SMILES) | zone of inhibition at 500 µg/disc [1] | zone of inhibition at 1000 µg/disc [2] | Activity [3] | zone of inhibition at 1000 µg/disc [4] | Activity [5] | zone of inhibition at 500 µg/disc [6] | Activity [7] | Activity [8] | Activity [9] | Activity [10] | zone of inhibition at 500 µg/disc [11] | zone of inhibition at 500 µg/disc [12] | zone of inhibition at 1000 µg/disc [13] | zone of inhibition at 1000 µg/disc [14] | Activity [15] | Activity [16] |
| --- | --- | --- | --- | --- | --- | --- | --- | --- | --- | --- | --- | --- | --- | --- | --- | --- |
| Cc1ccc2nc3c(cc2c1)C=Nn1c(nnc1-c1ccc([N+](=O)[O-])cc1)N3 | 34 mm | 40 mm | 81.66% | 30 mm | 33.33% | 20 mm | 50% | 56.66% | 66.66% | 71.66% | 43 mm | 48 mm | 42 mm | 49 mm | 80% | 70% |
| O=[N+]([O-])c1ccc(-c2nnc3n2N=Cc2cc4ccccc4nc2N3)cc1 | 22 mm | 38 mm | 60% | 26 mm | 41.66% | 25 mm | 43.33% | 33.33% | 63.33% | 60% | 36 mm | 43 mm | 52 mm | 36 mm | 71.66% | 86.66% |
| Cc1ccc2nc3c(cc2c1)C=Nn1c(nnc1-c1ccccc1Cl)N3 | 24 mm | 43 mm | 53.33% | 32 mm | 46.66% | 28 mm | 53.33% | 40% | 71.66% | 70.66% | 42 mm | 44 mm | 42 mm | 32 mm | 73.33% | 70% |
| OC(Cn1cncn1)(Cn1cncn1)c1ccc(F)cc1F [FLUCONAZOLE] | 42 mm | 48 mm | 70% | 42 mm | 63.33% | 38 mm | 70% | 70% | 80% | 58.33% | 35 mm | 52 mm | 54 mm | 42 mm | 86.66% | 90% |
| C1=Nn2c(nnc2-c2ccccc2)Nc2nc3ccccc3cc21 | 39 mm | 43 mm | 70% | 30 mm | 50% | 30 mm | 50% | 53.33% | 71.66% | 53.33% | 32 mm | 44 mm | 54 mm | 45 mm | 73.33% | 90% |
